Measurements as given in ChEMBL document CHEMBL4251566 (Eur J Med Chem, 2018).

Key:
[1] = system: NAMALVA; assay: Antiproliferative activity against human NAMALWA cells after 72 hrs by CCK-8 assay; format: functional, cell-based
Outline: (§1)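 CCK-8 viability assay. Cells were seeded at 3000/well in RPMI-1640 with 10% FBS at 37 °C, 5% CO2, for 4 h before treatment. Exposure was 72 h at five concentrations (1.25, 5, 10, 20, 40 µM), each in five replicates. Absorbance was read at 450 nm. IC50 came from dose-response curves, as the mean of at least three separate experiments.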

[2] = system: Ramos; assay: Induction of apoptosis in human Ramos cells assessed as necrotic cells at 10 uM after 72 hrs by Annexin V-FITC/propidium iodide staining based flow cytometry (reference value: 0.7%); format: functional
[3] = system: Raji; assay: Antiproliferative activity against human Raji cells after 72 hrs by CCK-8 assay; format: functional, cell-based; outline: as §1
[4] = system: Ramos; assay: Induction of apoptosis in human Ramos cells assessed as early apoptotic cells at 20 uM after 72 hrs by Annexin V-FITC/propidium iodide staining based flow cytometry (reference value: 0.0%); format: functional
[5] = system: Ramos; assay: Induction of apoptosis in human Ramos cells assessed as total apoptosis rate at 10 uM after 72 hrs by Annexin V-FITC/propidium iodide staining based flow cytometry relative to control
[6] = system: Ramos; assay: Induction of apoptosis in human Ramos cells assessed as total apoptosis rate at 5 uM after 72 hrs by Annexin V-FITC/propidium iodide staining based flow cytometry relative to control
[7] = target: Tyrosine-protein kinase BTK (Homo sapiens, UniProt Q06187); assay: Inhibition of recombinant full-length N-terminal His-tagged human BTK expressed in baculovirus infected Sf9 insect cells using Poly(4:1 Glu,Tyr) peptide substrate incubated for 60 mins by ADP-Glo luminescence assay
[8] = system: Ramos; assay: Induction of apoptosis in human Ramos cells assessed as late apoptotic cells at 20 uM after 72 hrs by Annexin V-FITC/propidium iodide staining based flow cytometry (reference value: 0.5%); format: functional
[9] = system: Ramos; assay: Antitumor activity against human Ramos cells xenografted in CB17/SCID mouse assessed as tumor growth inhibition at 30 mg/kg, po qd for 14 days; format: functional; settings: 336 h, read-out: TGI
Outline: (§2)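 Female CB17/SCID mice, 5–6 weeks old and 20–25 g, received 3×10⁶ Ramos cells in 0.1 mL PBS subcutaneously in the right axilla. From day 3 after implantation, dosing was oral at 30 or 60 mg/kg for 14 days; vehicle controls got oral 25% PEG-400. Tumor volume was A×B²/2 from caliper diameters. Tumor weight was taken at sacrifice, and body weight was tracked. n = 5.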

[10] = system: Mus musculus; assay: Toxicity in CB17/SCID mouse xenografted with Ramos cells assessed as change in body weight at 60 mg/kg, po qd for 14 days; format: organism-based; settings: in vivo, 336 h; outline: as §2
[11] = system: Ramos; assay: Antitumor activity against human Ramos cells xenografted in CB17/SCID mouse assessed as tumor growth inhibition at 60 mg/kg, po qd for 14 days; format: functional; settings: 336 h, read-out: TGI; outline: as §2
[12] = system: Ramos; assay: Antiproliferative activity against human Ramos cells at 1.25 to 40 uM by CCK-8 assay; format: functional, cell-based; settings: TDE = time-dependent effect; outline: as §1
[13] = system: Ramos; assay: Antitumor activity against human Ramos cells xenografted in po dosed CB17/SCID mouse assessed as reduction in tumor growth administered as qd for 14 days; format: functional, organism-based; outline: as §2

Chain of Tyrosine-protein kinase BTK (Q06187 whole entry): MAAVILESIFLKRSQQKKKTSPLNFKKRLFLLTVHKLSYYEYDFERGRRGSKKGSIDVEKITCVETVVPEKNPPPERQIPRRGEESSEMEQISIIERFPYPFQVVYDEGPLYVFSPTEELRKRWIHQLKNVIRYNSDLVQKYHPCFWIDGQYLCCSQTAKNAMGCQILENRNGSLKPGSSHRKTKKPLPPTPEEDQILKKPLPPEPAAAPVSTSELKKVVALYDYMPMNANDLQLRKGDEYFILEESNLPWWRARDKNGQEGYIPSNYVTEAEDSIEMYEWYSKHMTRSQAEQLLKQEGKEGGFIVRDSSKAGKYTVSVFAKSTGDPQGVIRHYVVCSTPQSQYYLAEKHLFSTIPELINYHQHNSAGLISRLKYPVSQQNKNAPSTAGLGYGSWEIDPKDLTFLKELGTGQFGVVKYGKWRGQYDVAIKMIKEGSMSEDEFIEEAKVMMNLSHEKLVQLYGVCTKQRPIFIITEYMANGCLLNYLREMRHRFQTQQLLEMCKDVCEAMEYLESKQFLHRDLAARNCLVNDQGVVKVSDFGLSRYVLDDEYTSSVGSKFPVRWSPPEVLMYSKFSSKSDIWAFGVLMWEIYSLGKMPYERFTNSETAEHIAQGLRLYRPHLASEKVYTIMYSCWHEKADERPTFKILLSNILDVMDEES

Compound	IC50 [1] [µM]	Activity [2] [%]	IC50 [3] [µM]	Activity [4] [%]	Activity [5] [%]	Activity [6] [%]	IC50 [7] [µM]	Activity [8] [%]	inhibition in vivo at 30 mg/kg [9] [%]	Activity [10]	inhibition in vivo at 60 mg/kg [11] [%]	Activity [12]	TGI [13]
C=CC(=O)Nc1cccc(Nc2nc(Nc3ccc(OCCCN4CCOCC4)cc3)ncc2Cl)c1	8.23	2.7	9.32	61.6	77.2	59	0.0006	18.6	36.6	<= 5%	47.5	Tde	Dose-dependent effect
C=CC(=O)Nc1cccc(Nc2nc(Nc3ccc(OCC(=O)N4CCOCC4)c(Cl)c3)ncc2Cl)c1	6.45	1.1	8.89	65.1	69.9	61.8	0.0008	14.4	24.4	<= 5%	36.6	Tde	Dose-dependent effect
